Assay results of several laboratories.
Each line is one published result; the experiments were not run side by side.
Target: Serine/threonine-protein kinase Nek11 (NEK11, Homo sapiens, UniProt Q8NG66)
Residues used in one study (Q8NG66 1-645): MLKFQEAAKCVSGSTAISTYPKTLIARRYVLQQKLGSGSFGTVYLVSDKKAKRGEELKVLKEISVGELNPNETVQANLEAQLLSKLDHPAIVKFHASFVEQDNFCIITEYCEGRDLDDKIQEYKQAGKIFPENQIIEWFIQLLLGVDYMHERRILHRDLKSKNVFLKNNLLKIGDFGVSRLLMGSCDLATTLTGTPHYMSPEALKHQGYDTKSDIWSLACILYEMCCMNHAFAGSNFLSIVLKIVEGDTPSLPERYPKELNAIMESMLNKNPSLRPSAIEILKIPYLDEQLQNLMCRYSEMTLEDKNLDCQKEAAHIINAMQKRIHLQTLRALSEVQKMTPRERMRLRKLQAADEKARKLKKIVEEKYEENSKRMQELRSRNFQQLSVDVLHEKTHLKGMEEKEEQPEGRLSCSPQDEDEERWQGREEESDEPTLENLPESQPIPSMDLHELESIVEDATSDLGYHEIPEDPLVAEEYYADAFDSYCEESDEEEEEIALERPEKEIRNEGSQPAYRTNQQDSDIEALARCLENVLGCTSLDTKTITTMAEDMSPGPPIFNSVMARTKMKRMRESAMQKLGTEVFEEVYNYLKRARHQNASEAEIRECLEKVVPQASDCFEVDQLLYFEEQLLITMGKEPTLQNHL

CC1CCCN1c1nccc(-c2cnn3ncccc23)n1 (centres unmarked) — remaining binding (binding; 1 µM): 100%
O=C(NCCCN1CCOCC1)c1ccc(Nc2ncc(Cl)c(-c3ccc(Cl)s3)n2)cc1 — remaining binding (binding, competition with immobilised ligand; 1 µM): 88%
CNCc1ccccc1-c1csc([C@H](C)Nc2nc(C)nc3cc(OC)c(OC)cc23)c1 — remaining binding (cell-free assay, competition with immobilised ligand; 1 µM): 100%
O=C(NCC1CCOCC1)c1n[nH]cc1NC(=O)c1c(F)cccc1F — remaining binding (binding, competition with immobilised ligand; 1 µM): 91%
COc1cnc(Nc2cccc(S(N)(=O)=O)c2)nc1N1CCN(c2ccccc2)C(=O)C1 — remaining binding (binding, competition with immobilised ligand; 1 µM): 90%
Cc1cc(C)c(-n2ccn3nc(-c4cccnc4)cc23)cc1NC(=O)c1cc(C#N)cc(S(F)(F)(F)(F)F)c1 — remaining binding (cell-free assay, competition with immobilised ligand; 0.1 µM): 86.1%
Cc1cnc(Nc2ccc(C(=O)N3CCC(N4CCCC4)CC3)cc2)nc1-c1cc2ccccc2s1 — remaining binding (binding, competition with immobilised ligand; 1 µM): 64%
COc1ccc2c(c1)O[C@H](c1ccc(OC)c(OC)c1)C[C@@H]2NC(=O)C1(c2ccc3c(c2)OC(F)(F)O3)CC1 — remaining binding (cell-free assay, competition with immobilised ligand; 1 µM): 88%
O=C(c1ccc(Nc2ncc(Cl)c(-c3ccc(Cl)s3)n2)cc1)N1CCC(N2CCCC2)CC1 — remaining binding (binding, competition with immobilised ligand; 1 µM): 100%
c1cnn2ncc(-c3ccnc(N4CCC45COC5)n3)c2c1 — remaining binding (binding; 1 µM): 89%
Cn1nc(C(F)(F)F)cc1-c1cnc(N2CCc3cc(S(=O)(=O)Nc4c(F)cc(Cl)cc4F)cc(N4CCCC4=O)c32)nc1 — remaining binding (cell-free assay, competition with immobilised ligand; 1 µM): 78%
CN(C)c1nccc(-c2cnc3ncccn23)n1 — remaining binding (binding; 1 µM): 81%
Cc1cc(-n2nc(Cc3cc(F)cc(C(F)(F)F)c3)nc2C)ccc1C(N)=O — remaining binding (cell-free assay, competition with immobilised ligand; 1 µM): 100%
COc1ccnn2ncc(-c3ccnc(N(C)C)n3)c12 — remaining binding (binding; 1 µM): 100%
COc1ncc2cc3ccccc3nc2c1C#N — remaining binding (cell-free assay, competition with immobilised ligand; 5 µM): 60%
N[C@H]1CCN(c2nccc(-c3cnn4ncccc34)n2)C1 — remaining binding (binding; 1 µM): 71%
C[C@@H](c1ccc(-n2cnc3c(N)ncnc32)cc1)N1CCc2nn(C)c(Cc3ccccc3)c2C1=O — remaining binding (binding, competition with immobilised ligand; 0.1 µM): 78%
F[C@@H]1CCN(c2nccc(-c3cnn4ncccc34)n2)C1 — remaining binding (binding; 1 µM): 100%
CC(=O)C1=C(C)N(c2cccc(C(F)(F)F)c2)C(=O)N[C@@H]1c1ccc(C#N)nc1 — remaining binding (cell-free assay, competition with immobilised ligand; 1 µM): 100%
CCN1CCN(Cc2ccc(C(=O)Nc3ccc(C)c(Oc4ccc5c(c4)CC(=O)N5)c3)cc2C(F)(F)F)CC1 — remaining binding (binding, competition with immobilised ligand; 1 µM): 100%
